# Cardio protect – protects H9c2 cardiomyocytes from peroxide injury; AID 588492; actives 0.63% (n = 360,000); protection from H2O2 cell death, % at 20 µM; H2O2 injury protection, ATPLite, 2 h;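 active = compounds giving at least 50% protection of heart cells from peroxide-induced death in the single-dose screen, raw or plate-pattern-corrected value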;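 note: 0% = DMSO wells with peroxide and 100% = DMSO wells without peroxide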
# TbMetRS inhib – Trypanosoma brucei MetRS inhibition | purified T. brucei MetRS, ATP depletion, Kinase-Glo luminescence | inhibition, % at 11.9 µM | actives 0.4% (n = 360,000) | AID 624268;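 active = inhibition above a per-plate cutoff of the control wells' mean inhibition plus 3 SD, cut at about 5.5% in these data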;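 note: 0% = DMSO wells median and 100% = median of wells with control inhibitor compound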
#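 System: purified T. brucei MetRS enzyme / Detection: Kinase-Glo luciferase luminescence reporting remaining unconsumed ATP / Medium: HEPES buffer with MgCl2, KCl, DTT, spermine, BSA, pyrophosphatase / Replication: singlicate, one well per compound / Evaluation: percent inhibition relative to median high and low control wells / Schedule: 2 h aminoacylation at 25 °C after 15 min preincubation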
# PKA-R1A activ – activators of PKA-R1A complex; actives 0.083% (n = 340,000); P00514+P68181; activation, % at 11.4 µM; PKA-R1A dissociation, Cy5-IP20 fluorescence polarization; scaled: DMSO 0%, 113 µM cGMP 100%;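 active = percent activation above the mean of all tested compounds plus 3 SD, cut at about 19% in these data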;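 note: higher means more PKAc released from R1A so a rise in polarization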
# PKA-R2B activ – PKA-R2B complex activation; P22694+P31323; PKA-R2B holoenzyme dissociation, Cy5-IP20 fluorescence polarization; R2B truncated from residue 108, S112A mutant; 0% DMSO only, 100% 113 µM cGMP; activation, % at 11.4 µM; actives 0.079% (n = 340,000); AID 504700;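 active = activation above a cutoff set at the mean over all compounds plus 3 SD, cut at about 18% in these data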;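 note: higher means more holoenzyme dissociation and a rise in polarization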
# Rin1 Abl inh – human Rin1-Abl interaction inhibition; TR-FRET Rin1/Abl binding, biochemical; actives 0.4% (n = 360,000); P00519+Q13671; inhibition, % at 7.35 µM; in the data active = inhibition above about 5%, passing the limit was not always enough
# * marks the source's active call; other numbers are inactive results; x = no result given. Most compounds without a hit are left out; they make up all but 1.5% or so of the library.
SMILES,Cardio protect,TbMetRS inhib,PKA-R1A activ,PKA-R2B activ,Rin1 Abl inh
COc1cccc(C(=O)NN2C(=S)N(c3ccccc3)C(=O)C2CC(N)=O)c1 (stereo unspecified),1,-2,-2,5,-2
Nc1ccccc1Nc1cc(-c2ccccc2)nn1-c1ccccc1,-3,1,-17,-5,2
COc1cc(-c2cc(NC(C)=O)c3ncc(-c4ccc(F)cc4)n3c2)cc(OC)c1OC,54*,0,x,x,0
Cc1ccc(NC(=O)c2nc[nH]c2C(=O)NCCCCCNC(=O)OC(C)(C)C)cc1,55*,1,-6,-17,1
S=c1[nH]c2ccccc2n2cccc12,9,0,-2,-9,-32
CC1(c2nnc(-c3ccc(Cl)cc3)o2)CC(c2ccncc2)=NO1 (stereo unspecified),-8,0,3,-16,4
COc1ccc(Cl)c(Cn2c(NCc3ccco3)nc3c2c(=O)n(C)c(=O)n3C)c1,-26,0,-2,-4,11*
O=C(/C=C/c1ccco1)Nc1nc(-c2ccccn2)cs1,50*,0,5,0,2
COc1ccc(Cl)cc1C(=O)NNC(=O)CN1C(=O)C2CC=CCC2C1=O (stereo unspecified),3,0,0,-2,-1
Cc1cccc(NC(=O)c2ncn3c2C(=O)N[C@@H](C)C3)c1,6,0,-9,0,-7
COC(=O)/C(C#N)=C/c1c(N2CCN(c3ccccc3)CC2)nc2ccccn2c1=O,18,0,-4,-2,0
OC1CCCCC1,0,0,-12,0,1
CC(=O)Nc1ccc(CNc2nc3cc(-c4ccc(F)cc4)sc3c(=O)n2C)cc1,-19,0,x,x,-3
Cc1nnnn1CC(=O)Nc1cccc([N+](=O)[O-])c1,2,0,0,-1,-1
O=C(Nc1c(C(=O)O)[nH]c2ccc(F)cc12)c1cccc(C(F)(F)F)c1,-12,-2,4,-1,3
CCCCC(=O)NC(c1ccc(N(C)C)cc1)c1ccc2cccnc2c1O (stereo unspecified),31,-2,-11,-6,2
Cc1cc(-c2ccccc2)nc(N/N=C/c2ccc([N+](=O)[O-])cc2)n1,53*,0,-4,0,3
COc1cc(/C=N/NC(=O)c2ccccc2O)ccc1OCC(=O)Nc1ccccc1,78*,-1,-5,7,1
Cc1cc(C)n2c(NC3CCCCC3)c(-c3ccc(F)cc3)nc2n1,x,0,x,x,x
CC(=O)c1cccc(NC(=O)Nc2ccc3c(c2)N(C)C(=O)CS3)c1,52*,0,-6,3,-2
O=C(CCc1ccccc1)NCC(=O)N/N=C/c1ccc(O)cc1O,53*,1,-3,-10,-4
O=C(Cc1ccccc1)NC1(O)C(=O)c2ccccc2C1=O,-2,1,x,x,4
CCOC(=O)c1cnc(-n2nc(C)cc2C)[nH]c1=O,6,-1,-7,5,-3
COc1ccc(NC(=O)CN(C)C(=O)CSCc2ccc(C)cc2)cc1,4,0,-8,-15,-2
CN(C)c1ccc(C(=O)N2CCN(C(=O)C3CCCO3)CC2)cc1 (stereo unspecified),9,0,-5,-5,-1
SMILES,Cardio protect,TbMetRS inhib,PKA-R1A activ,PKA-R2B activ,Rin1 Abl inh
CCOC(=O)c1ccc(-c2ccc(/C=C(\C#N)C(=O)NCC3CCCO3)o2)cc1 (stereo unspecified),52*,0,5,-11,-6
O=C(CCC(=O)N1CCN(C2CCCCC2)CC1)Nc1nnc(C(F)(F)F)s1,65*,-3,-11,-8,2
OCCN1CCN(Cc2cc(Cl)c3cccnc3c2O)CC1,24,-1,-3,-6,0
C=CCc1cccc(/C=N/NC(=O)CCC(=O)Nc2ccc(F)cc2)c1O,57*,1,-4,-1,-3
COc1cc(C(=O)Nc2nc(OC)c(-c3ccccc3)c(OC)n2)cc(OC)c1OC,70*,0,10,3,-2
COc1ccc(CN(C)C(=O)C(Cc2ccccc2)NC(=O)c2ccccc2)c(OC)c1OC (stereo unspecified),43,0,3,5,-3
CC(=O)Oc1ccc(C(=O)Nc2cc(NC(=O)c3ccc(OC(C)=O)cc3)cc(C(=O)NC(C)(C)C)c2)cc1,-12,0,-6,-2,0
O=S(=O)(NC(=NC1CCCCC1)c1ccccc1F)c1ccccc1,-6,0,7,-4,-3
CC(C)(C)OC(=O)C[C@H]1C/C=C\C[C@@H](CC(=O)NCCO)C(=O)NC[C@@H](c2ccccc2)OC1=O,6,1,-2,-6,6
CC(C)(C)OC(=O)NCC12C=CC(O1)C1C(=O)N(Cc3ccccc3)C(=O)C12 (stereo unspecified),80*,-1,-22,9,3
CCOc1ccc(/C=C/C(=O)c2cc(Br)ccc(=O)c2O)cc1,53*,0,-5,3,3
Cc1ccc(-c2cc(C(=O)N/N=C/c3c(C)nn(-c4ccccc4)c3C)n[nH]2)s1,72*,-2,-21,-16,-2
CCOC(=O)c1c(-c2ccccc2)nnn1-c1nc(OCC)nc(N2CCCCC2)n1,70*,-1,5,-4,3
CC(OC(=O)C1CCN(c2ccc(C(F)(F)F)cn2)CC1)C(=O)Nc1cccc([N+](=O)[O-])c1 (stereo unspecified),-13,-1,7,-17,2
Cc1nn2c(-c3cccc(NC(=O)c4ccco4)c3)nnc2c2ccccc12,80*,-2,-3,-4,-2
CC(C)c1ccc(NC(=O)c2ccc3c(c2)C(=O)N(Cc2cccnc2)C3=O)cc1,-16,0,0,-5,-5
CCN(CC)c1ccc(/C=N/NC(=O)CNC(=O)C2COc3ccccc3O2)c(O)c1 (stereo unspecified),66*,-1,-2,5,-1
CC(=O)N1CCOc2ccc(S(=O)(=O)N3CCC(C(=O)NCc4ccc(F)cc4)CC3)cc21,0,-1,-9,5,0
O=C(NCC(=O)N(Cc1ccccc1)C(C(=O)NC1CCCCC1)c1ccco1)c1ccco1 (stereo unspecified),97*,-1,-3,5,0
O=C(CN1C(=O)C2CC=CCC2C1=O)Nc1nc(-c2ccc(F)cc2)cs1 (stereo unspecified),58*,0,5,-7,1
O=C(/C=C/c1ccc(O)c(O)c1)c1ccc(S(=O)(=O)N2CCCCCC2)cc1,74*,1,0,8,1
COc1ccc(/C=N/NC(=O)c2ccn[nH]2)cc1COc1ccc(Cl)cc1,63*,0,-10,-3,-4
COc1ccc(F)cc1C(=O)C1CCCN(C(=O)C2=C(C)OCCO2)C1 (stereo unspecified),-1,0,6,4,1
